Data on 44 compounds can be found in ChEMBL document CHEMBL4219038, “1-Thiazol-2-yl-N-3-methyl-1H-pyrozole-5-carboxylic acid derivatives as antitumor agents” (Bioorg Med Chem Lett, 2017).

pEC50, pIC50: −log10 of the molar value. Calls of active or inactive are those of the source. No cut-off for these calls is given here.

For orientation: pIC50 means the negative decadic logarithm of the IC50, by convention in mol/L. High values mean a low IC50, low ones a high IC50. As a reminder, the pEC50 is the EC50 on a negative log10 scale, so that one unit is a factor of ten.

One assay concerns HCT-116. Put plainly: Cell cycle arrest in human HCT116 cells assessed as reduction in cell levels at M-phase at 0.001 to 10 uM after 24 hrs by EdU-staining based high content imaging analysis. It counts as functional.
Conditions: not given
The gist of the method: (§1)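 HCT-116 cells plated on poly-lysine-coated plates overnight, then treated 24 h with compound (DMSO stock diluted into McCoy's medium with 10% FBS). EdU labelling of newly synthesized DNA, 4% formaldehyde fixation, then high-content imaging in three fluorescent channels for total cell count, DNA content and S-phase cells. Means of three biological replicates, SEM.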
For the compound `CC(=O)Nc1ccc(-c2c(C)nn(-c3nc(-c4ccc(Cl)c(Cl)c4)c(SC(C)C)s3)c2C(=O)O)cc1`, the result was inactive.

In another assay the test system is HCT-116. Put plainly: Cell cycle arrest in human HCT116 cells assessed as reduction in cell levels at S-phase at 0.001 to 10 uM after 24 hrs EdU-staining based high content imaging analysis. It counts as functional.
Conditions: not given
An outline of the steps: as §1
Consider `CC(=O)Nc1ccc(-c2c(C)nn(-c3nc(-c4ccc(Cl)c(Cl)c4)c(SC(C)C)s3)c2C(=O)O)cc1`, for which the result was inactive. Same read-out and setting: the value for `Cc1nn(-c2nc(-c3ccc(Cl)c(Cl)c3)c(SC(C)C)s2)c(C(=O)O)c1-c1cnccn1` was “Active”.

In a further assay the test system is BJAB. Kind of assay: Antiproliferative activity against human BJAB cells after 4 days. It counts as functional, cell-based. As to conditions: Homo sapiens, BJAB, 96 h.
The compound `O=C(O)/C(Cc1ccccc1[N+](=O)[O-])=N\Nc1nc(-c2ccc(Cl)c(Cl)c2)cs1` gave a negative-log IC50 (pIC50) of 4.70.

Still in this assay, the particulars now being: Homo sapiens, BJAB, 96 h; read-out: EC50.
As for `Cc1cc(C)cc(-c2c(C)nn(-c3nc(-c4ccc(Cl)c(Cl)c4)c(SC(C)C)s3)c2C(=O)O)c1`, the pEC50 is 5.57. Turning to `Cc1ccccc1-c1c(C)nn(-c2nc(-c3ccc(Cl)c(Cl)c3)c(SC(C)C)s2)c1C(=O)O`, the pEC50 was 5.26. The same measure, in the same setting: in the case of `Cc1nn(-c2nc(-c3ccc(Cl)c(Cl)c3)c(SC(C)C)s2)c(C(=O)O)c1-c1cc(C#N)cc(C(F)(F)F)c1` it was 5.44; in that of `CCSc1sc(-n2nc(C)c(Cc3ccccc3[N+](=O)[O-])c2C(=O)O)nc1-c1ccc(Cl)c(Cl)c1`, 4.23. Same read-out and setting: the value for `Cc1nn(-c2nc(-c3ccc(Cl)c(Cl)c3)c(SC(C)C)s2)c(C(=O)O)c1-c1cc(C(F)(F)F)cc(C(F)(F)F)c1` was 5.74; that for `Cc1nn(-c2nc(-c3ccc(Cl)c(Cl)c3)c(SC(C)C)s2)c(C(=O)O)c1-c1cnn(C)c1` was 5.17; that for `COC(=O)c1c(Cc2ccccc2[N+](=O)[O-])c(C)nn1-c1nc(-c2ccc(Cl)c(Cl)c2)cs1` was 3.42. Still for that read-out and setting: the value for `COc1cncc(-c2c(C)nn(-c3nc(-c4ccc(Cl)c(Cl)c4)c(SC(C)C)s3)c2C(=O)O)c1` was 4.68; that for `Cc1nn(-c2nc(-c3ccc(Cl)c(Cl)c3)c(SC(C)C)s2)c(C(=O)O)c1-c1cncnc1` was 4.66; that for `CC(=O)Nc1ccc(-c2c(C)nn(-c3nc(-c4ccc(Cl)c(Cl)c4)c(SC(C)C)s3)c2C(=O)O)cc1` was 3.86.

`Cc1nn(-c2nc(-c3ccc(Cl)c(Cl)c3)c(SC(C)C)s2)c(C(=O)O)c1-c1ccc(Cl)cc1`: the pEC50 was 5.60.

Consider `Cc1nn(-c2nc(-c3ccc(Cl)c(Cl)c3)c(SC(C)C)s2)c(C(=O)O)c1-c1cccnc1`, for which the pEC50 is 4.92.

`CCSc1sc(-n2nc(C)c(Cc3ccccc3[N+](=O)[O-])c2C(=O)OC)nc1-c1ccc(Cl)c(Cl)c1`: the pEC50 is 3.97. Same read-out and setting: in the case of `Cc1nn(-c2nc(-c3ccc(Cl)c(Cl)c3)c(SC(C)C)s2)c(C(=O)O)c1-c1ccccc1` it was 5.47 to 5.52. Same read-out and setting: in the case of `Cc1nn(-c2nc(-c3ccc(Cl)c(Cl)c3)c(SC(C)C)s2)c(C(=O)O)c1-c1ccncc1` it was 5.23; in that of `Cc1nn(-c2nc(-c3ccc(Cl)c(Cl)c3)c(SC(C)C)s2)c(C(=O)O)c1-c1ccccc1[N+](=O)[O-]`, 5.33; in that of `Cc1nn(-c2nc(-c3ccc(Cl)c(Cl)c3)c(SC(C)C)s2)c(C(=O)O)c1-c1ccccc1C(F)(F)F`, 5.28. Still for that read-out and setting: in the case of `COc1ccc(-c2c(C)nn(-c3nc(-c4ccc(Cl)c(Cl)c4)c(SC(C)C)s3)c2C(=O)O)cc1` it was 5.68. For `Cc1nn(-c2nc(-c3ccc(Cl)c(Cl)c3)c(SC(C)C)s2)c(C(=O)O)c1-c1cccc(Cl)c1`, the negative-log EC50 (pEC50) is 4.87. For the compound `Cc1nn(-c2nc(-c3ccc(Cl)c(Cl)c3)c(SC(C)C)s2)c(C(=O)O)c1-c1cncc(C#N)c1`, the pEC50 was 4.70.

Regarding `Cc1ccc(-c2c(C)nn(-c3nc(-c4ccc(Cl)c(Cl)c4)c(SC(C)C)s3)c2C(=O)O)cc1`, the negative-log EC50 (pEC50) is 5.42. Still for that read-out and setting: in the case of `Cc1cc(-c2c(C)nn(-c3nc(-c4ccc(Cl)c(Cl)c4)c(SC(C)C)s3)c2C(=O)O)cc(C)n1` it was 6.24; in that of `Cc1nn(-c2nc(-c3ccc(Cl)c(Cl)c3)c(SC(C)C)s2)c(C(=O)O)c1Cc1ccccc1[N+](=O)[O-]`, 4.70. Still for that read-out and setting: the value for `Cc1cc(Cl)cc(-c2c(C)nn(-c3nc(-c4ccc(Cl)c(Cl)c4)c(SC(C)C)s3)c2C(=O)O)c1` was 6.18; that for `Cc1nn(-c2nc(-c3ccc(Cl)c(Cl)c3)c(SC(C)C)s2)c(C(=O)O)c1-c1cccc(Cl)c1C` was 5.29; that for `COc1cccc(-c2c(C)nn(-c3nc(-c4ccc(Cl)c(Cl)c4)c(SC(C)C)s3)c2C(=O)O)c1` was 4.85.

Turning to `CNc1cc(-c2c(C)nn(-c3nc(-c4ccc(Cl)c(Cl)c4)c(SC(C)C)s3)c2C(=O)O)ccn1`, the negative logarithm of the EC50 (pEC50) is 4.74. Still for that read-out and setting: the value for `Cc1nn(-c2nc(-c3ccc(Cl)c(Cl)c3)c(SC(C)C)s2)c(C(=O)O)c1-c1cnccn1` was 4.85. Still for that read-out and setting: the value for `CCOc1ncccc1-c1c(C)nn(-c2nc(-c3ccc(Cl)c(Cl)c3)c(SC(C)C)s2)c1C(=O)O` was 4.96. `COc1cc(-c2c(C)nn(-c3nc(-c4ccc(Cl)c(Cl)c4)c(SC(C)C)s3)c2C(=O)O)cc(C(F)(F)F)c1`: the pEC50 is 5.86.

Consider `COc1cc(Cl)cc(-c2c(C)nn(-c3nc(-c4ccc(Cl)c(Cl)c4)c(SC(C)C)s3)c2C(=O)O)c1`, for which the negative-log EC50 (pEC50) was 6.12. On the same count and under the same terms, in the case of `COc1ccc(C)cc1-c1c(C)nn(-c2nc(-c3ccc(Cl)c(Cl)c3)c(SC(C)C)s2)c1C(=O)O` it was 5.02; in that of `Cc1nn(-c2nc(-c3ccc(Cl)c(Cl)c3)c(SC(C)C)s2)c(C(=O)O)c1-c1cccc(C(F)(F)F)c1`, 4.66. `Cc1nn(-c2nc(-c3ccc(Cl)c(Cl)c3)c(SC(C)C)s2)c(C(=O)O)c1-c1cccc(F)c1`: the pEC50 was 6.05. The same measure, in the same setting: the value for `COc1ccccc1-c1c(C)nn(-c2nc(-c3ccc(Cl)c(Cl)c3)c(SC(C)C)s2)c1C(=O)O` was 4.83; that for `Cc1cc(C#N)cc(-c2c(C)nn(-c3nc(-c4ccc(Cl)c(Cl)c4)c(SC(C)C)s3)c2C(=O)O)c1` was 5.32; that for `COC(=O)c1c(Cc2ccccc2[N+](=O)[O-])c(C)nn1-c1nc(-c2ccc(Cl)c(Cl)c2)c(SC(C)C)s1` was 4.03. On the same count and under the same terms, the value for `COc1cc(C#N)cc(-c2c(C)nn(-c3nc(-c4ccc(Cl)c(Cl)c4)c(SC(C)C)s3)c2C(=O)O)c1` was 5.28; that for `Cc1nn(-c2nc(-c3ccc(Cl)c(Cl)c3)c(SC(C)C)s2)c(C(=O)O)c1-c1ccc(C(F)(F)F)cc1` was 5.46. Same read-out and setting: the value for `Cc1cccc(-c2c(C)nn(-c3nc(-c4ccc(Cl)c(Cl)c4)c(SC(C)C)s3)c2C(=O)O)c1` was 4.77. With `Cc1nn(-c2nc(-c3ccc(Cl)c(Cl)c3)c(SC(C)C)s2)c(C(=O)O)c1-c1ccccc1Cl`, the pEC50 was 4.88.

The assay is the same for the next values; noted with them: bjab.
Regarding `Cc1nn(-c2nc(-c3cccnc3)c(SC(C)C)s2)c(C(=O)O)c1-c1cc(Cl)cc(Cl)c1`, the EC50 entry is reported as “Not Active”. The same measure, in the same setting: in the case of `Cc1nn(-c2nc(-c3ccc4nccn4c3)c(SC(C)C)s2)c(C(=O)O)c1-c1cc(Cl)cc(Cl)c1` it was “Not Active”.

Another assay concerns HCT-116. Kind of assay: Cell cycle arrest in human HCT116 cells assessed as reduction in cell levels at S/G2 phase at 0.001 to 10 uM after 24 hrs by EdU-staining based high content imaging analysis. Format: functional.
Conditions: not given
The gist of the method:
as §1
For the compound `CC(=O)Nc1ccc(-c2c(C)nn(-c3nc(-c4ccc(Cl)c(Cl)c4)c(SC(C)C)s3)c2C(=O)O)cc1`, the result was inactive.

In the next assay the test system is HCT-116. Put plainly: Cell cycle arrest in human HCT116 cells assessed as accumulation at G0/G1 phase at 0.001 to 10 uM after 24 hrs by EdU-staining based high content imaging analysis. It counts as functional.
Conditions: not given
An outline of the steps: as §1
Consider `CC(=O)Nc1ccc(-c2c(C)nn(-c3nc(-c4ccc(Cl)c(Cl)c4)c(SC(C)C)s3)c2C(=O)O)cc1`, for which the result was inactive.
